CHRM5 antagonist: human M5 muscarinic receptor antagonists, primary screen, CHO cells, Fluo-8 calcium fluorescence. CHO-hM5 cells, ACh EC80. inhibition, % at 3 µM. 360,000 compounds, 0.59% hits;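 active = inhibition above a per-plate cutoff, the mean of that plate's test compounds plus 3 SD, cut at about 27% in these data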;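 note: 0% = acetylcholine EC80 with DMSO and 100% = DMSO without agonist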
CHRM4 agonist: human M4 muscarinic receptor agonists, primary screen, CHO-K1 cells, Fluo-8 calcium fluorescence; CHO-K1 hM4/Gqi5; vehicle 0%, full acetylcholine response 100%; activation, % at 3 µM; 360,000 compounds, 0.14% hits; AID 624127, 2012;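 active = activation above the run mean over all test wells plus 3 SD, cut at about 32% in these data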;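 note: peak over basal fluorescence ratio per well then scaled between controls; 0% = DMSO wells and 100% = acetylcholine at EC100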
Target sequence (P08173 whole entry, looked up): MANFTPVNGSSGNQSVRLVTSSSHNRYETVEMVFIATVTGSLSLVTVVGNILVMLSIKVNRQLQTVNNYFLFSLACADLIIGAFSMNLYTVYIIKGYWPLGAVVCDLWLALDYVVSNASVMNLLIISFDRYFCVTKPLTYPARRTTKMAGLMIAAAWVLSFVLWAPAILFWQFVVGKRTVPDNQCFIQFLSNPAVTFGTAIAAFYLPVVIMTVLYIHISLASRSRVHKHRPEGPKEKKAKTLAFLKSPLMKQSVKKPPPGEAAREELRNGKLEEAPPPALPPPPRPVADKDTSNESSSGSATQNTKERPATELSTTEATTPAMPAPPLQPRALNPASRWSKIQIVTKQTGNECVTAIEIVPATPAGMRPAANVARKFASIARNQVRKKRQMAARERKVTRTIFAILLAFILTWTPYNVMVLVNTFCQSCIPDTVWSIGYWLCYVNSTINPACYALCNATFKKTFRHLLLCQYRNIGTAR
CHRM5 PAM: human M5 muscarinic receptor positive allosteric modulators, primary screen, CHO-K1 cells, Fluo-8 calcium fluorescence; activation, % at 3 µM; 360,000 compounds, 0.3% hits; Muscarinic acetylcholine receptor M5 (Homo sapiens), P08912; CHO-K1 hM5, ACh EC20 PAM; 0% = ACh EC20, 100% = ACh EC100;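 active = activation above the run cutoff, the mean activation of all test compounds plus 3 SD, cut at about 18% in these data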
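Replicates: One well per compound, no replicates | System: Human M5 receptor in CHO-K1 cells | Benchmarks: Low control EC20 acetylcholine (0%), high control EC100 acetylcholine (100%) | Probe or stimulus: Acetylcholine, EC20 level | Times: Fluo-8 loading 80 min at 37 °C plus 30 min room temperature | Signal: Intracellular calcium via Fluo-8 fluorescence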
M4 antag: human M4 muscarinic receptor antagonists, primary screen, CHO cells, Fluo-8 calcium fluorescence. Muscarinic acetylcholine receptor M4 (Homo sapiens), P08173. CHO-hM4 cells, ACh EC80. inhibition, % at 3 µM. 360,000 compounds, 0.73% hits. AID 624125, 2012;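 active = inhibition above its plate's cutoff, the mean inhibition of sample wells plus 3 SD, cut at about 27% in these data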;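 note: 0% = acetylcholine EC80 with DMSO and 100% = DMSO without agonist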
CHRM4 PAM: human M4 muscarinic receptor positive allosteric modulators, primary screen, CHO-K1 cells, Fluo-8 calcium fluorescence. Muscarinic acetylcholine receptor M4 (Homo sapiens), P08173. CHO-K1 hM4/Gqi5, ACh EC20; 0% = ACh EC20, 100% = maximal ACh. activation, % at 3 µM. 360,000 compounds, 0.4% hits;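 active = activation above its plate's cutoff, the mean activation of sample wells plus 3 SD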
M5 ag: human M5 muscarinic receptor agonists, primary screen, CHO-K1 cells, Fluo-8 calcium fluorescence. Muscarinic acetylcholine receptor M5 (Homo sapiens), P08912. CHO-K1 hM5 cells; 0% DMSO wells, 100% maximal acetylcholine response. activation, % at 3 µM. 360,000 compounds, 0.19% hits;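 active = activation above the run's mean over test compounds plus 3 SD, cut at about 23% in these data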;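 note: signal is peak over basal fluorescence ratio across the kinetic read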
An asterisk follows results filed as active. Most compounds without a hit are left out; they make up all but 1.8% or so of the library.

SMILES	CHRM5 antagonist	CHRM4 agonist	CHRM5 PAM	M4 antag	CHRM4 PAM	M5 ag
O=C1CN(C(=O)c2cccc(F)c2)C(c2ccc(F)cc2)c2cc(F)ccc2N1 (stereo not drawn)	14	8	-23	52*	-19	-8
CCCCN(C(=O)CCC(=O)Nc1cc(C)on1)C(C(=O)NC1CCCC1)c1ccc(F)cc1 (stereo not drawn)	-13	1	20*	-3	-3	-1
CC(=O)N1CCN=C1SCc1c(F)cccc1Cl	0	2	2	-13	20*	3
CCN1CCN(CCCNC(=O)C2CCCN(c3nnc(-n4cccc4)s3)C2)CC1 (stereo not drawn)	-4	0	-2	-10	27*	-2
CCN(CCCc1ccccc1)CCCc1ccccc1	35*	1	-18	89*	-18	-1
CN(C(=O)c1cc(-c2cccs2)nn1-c1ccccc1)C1CCS(=O)(=O)C1 (stereo not drawn)	0	1	1	-4	3	1
CC1CCCN(c2ccc(C(=O)OCC(=O)N3c4ccccc4Sc4ccccc43)cc2[N+](=O)[O-])C1 (stereo not drawn)	6	-1	-18	30*	-32	-5
C/C(=N\NC(=O)c1ccc2c(c1)OCO2)c1ccc(NC(=O)CCCC(=O)O)cc1	24	1	-4	-6	5	-7
Cn1c(COc2ccccc2O)[n+](C)c2ccccc21	8	2	-2	-14	-1	-5
CCc1cc(=O)oc2cc(OCC(=O)O)c(Cl)cc12	-8	1	20*	12	5	-9
Cc1ccc(-c2cc(C(=O)Nc3cnn(C(C)C)c3)no2)cc1	-2	7	-14	5	-4	26*
CN(C)CC#CCC(O)(c1ccccc1)C1CCCCC1 (stereo not drawn)	96*	3	-31	92*	-17	-16
COC(=O)C1(c2ccccc2)NC(c2cccs2)C2C(=O)N(c3ccccc3)C(=O)C21 (stereo not drawn)	-11	18	-3	-20	16	53*
CCCN1CCN(C(=O)c2cc3c(s2)-c2ccccc2OC3)CC1	-1	3	0	-2	2	-1
CCOC(=O)CSc1nc2c(cnn2-c2ccc(C)cc2)c(=O)[nH]1	-6	1	1	-22	19*	-7
CC(C)(C)[C@@H]1CCC(=O)N(CC[C@H](Sc2ccc(Br)cc2)c2ccccc2)CC1	6	1	-2	-20	2	-4
Cc1cc(/C=C2\C(=N)N3N=C(c4ccco4)SC3=NC2=O)c(C)n1Cc1ccccc1	1	8	-10	8	-21	1
CN(CC(=O)Nc1ccccc1Cl)C(=O)c1cc(C2CC2)nn1-c1ccccc1	6	21	-19	-24	-5	-2
COc1ccc(OC)c(-c2nnc3n2N=C(c2ccc(OC)c(OCC4CC4)c2)CS3)c1	-3	5	-14	29*	-9	-12
O=C1CC(N2CCN(C/C=C/c3ccccc3)CC2)C(=O)N1CCc1ccccc1 (stereo not drawn)	7	20	-24	21	-11	3
CC(=O)Nc1cncc(-c2cccc(C(=O)N3CCOCC3)c2)n1	-4	1	1	-9	7	0
CC(=O)Nc1ccc(S(=O)(=O)N2CCC(NC(=O)C(Cc3cccn3C)NC(C)=O)CC2)cc1 (stereo not drawn)	3	1	28*	-3	11	0
COc1ccccc1CNc1nc(NCc2ccc3occc3c2)c2sccc2n1	43*	12	-18	22	-9	2
COc1ccccc1CNC1CCCc2ccccc21 (stereo not drawn)	17	1	-9	30*	-14	-7
CCc1c(-c2ccccc2F)ncn1Cc1cccc(-c2ccccc2)c1	11	11	-17	19	-15	-1
SMILES	CHRM5 antagonist	CHRM4 agonist	CHRM5 PAM	M4 antag	CHRM4 PAM	M5 ag
Cc1cc(C(c2ccc(O)cc2)c2cc(C)c(O)cc2C)c(C)cc1O	7	30	-1	8	-7	37*
COc1ccc(OC)c(CN2CCN(c3ccc(S(=O)(=O)N4CCCC4)cn3)CC2)c1	8	2	1	-14	8	-10
CCN(CC(=O)Nc1ccc(OC)cc1)C(=O)Cc1ccsc1	-5	1	-1	-23	22*	2
COCC1CCCN(Cc2nc(C(c3ccccc3)c3ccccc3)no2)C1 (stereo not drawn)	1	-1	1	-11	-4	-9
O=C(NCCCNC(=O)c1cnccn1)c1ccc(Cl)cc1	17	2	0	0	1	-3
CC(OC(=O)c1ccc2ncsc2c1)C(=O)NC1CCCCC1C (stereo not drawn)	-3	1	-2	-7	4	0
O=C(O)/C=C/C(=O)NCc1ccccc1	-2	0	0	6	6	-1
Cc1ccc(-c2csc(NC(=O)c3ccc(-c4ccccc4)cc3)n2)o1	16	9	-6	40*	-10	8
Cc1c([C@@H]2C[C@H]3CN(Cc4cccc(Cl)c4)C(=O)[C@]34CCCN24)cnn1C	3	3	-4	-1	-6	-1
Cc1ccc(Cn2ccc(=O)c(OCc3ccccc3)c2C)cc1	-2	4	22*	-5	2	4
O=C(O)CCC(=O)Nc1sc2c(c1C(=O)Nc1ccccc1)CCCCC2	17	7	10	40*	9	7
COc1cccc(NC(=O)Cn2c(CCC(=O)O)ccc2-c2cccs2)c1	-12	1	19*	-3	9	5
O=C(NCc1ccccc1)c1cc(C2CCCCN2S(=O)(=O)c2cccs2)on1 (stereo not drawn)	-1	7	-5	-13	-4	-2
CCC(C)c1ccccc1OCCn1ccnc1 (stereo not drawn)	30*	1	-18	1	-3	-7
O=C(COC(=O)c1cc([N+](=O)[O-])ccc1NCCO)Nc1ccc2c(c1)OCO2	16	4	-8	-3	-5	0
CCCCn1c(=NC(=O)c2ccco2)c(C(=O)OCC)cc2c(=O)n3ccccc3nc21	-4	2	-10	-5	-4	-8
COC(=O)NNC(=O)C(C)Oc1ccc(Cl)cc1Cl (stereo not drawn)	-5	1	1	6	30*	-2
CC(=O)N1CCN(c2ccc(Oc3ccc([N+](=O)[O-])c(C(F)(F)F)c3)cc2)CC1	27*	15	-14	13	-11	5
CCN(CC)c1ccc(/C=C(/C#N)c2nc3ccc(C)cc3[nH]2)c(OC(C)C)c1	69*	46*	-18	56*	-35	58*
